Laboratory results reported in BindingDB's records for doi:10.1021/jm201131n (Academia Sinica, 2011).

How the values were obtained:
[1] = biological target: T1, Glutathione S-transferase A2 (Homo sapiens, UniProt P09210); test: Inhibition of human GSTA2 using GSH as substrate after 3 mins by spectrophotometry
T1 sequence (P09210 whole entry): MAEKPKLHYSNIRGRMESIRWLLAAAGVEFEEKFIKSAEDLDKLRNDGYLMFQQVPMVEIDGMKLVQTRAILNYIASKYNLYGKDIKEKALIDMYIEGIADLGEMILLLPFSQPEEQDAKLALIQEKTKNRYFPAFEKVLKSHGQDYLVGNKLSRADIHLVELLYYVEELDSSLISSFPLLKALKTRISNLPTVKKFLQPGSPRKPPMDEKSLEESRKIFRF
In short: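 Human GST enzyme preincubated with inhibitor (0–200 μM) in 100 mM potassium phosphate pH 6.5 at 37 °C (GSTM1 at 32 ng). Reaction started with GSH (final 2 mM) and followed at 340 nm for 3 min. IC50 by nonlinear regression, mean ± SEM, n = 3. Percent inhibition at 100 μM is not corrected for glutathione conjugate formation.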

[2] = biological target: Glutathione S-transferase P (Homo sapiens, UniProt P09211); test: Inhibition of human GSTP1-1 using GSH as substrate after 3 mins by spectrophotometry
Glutathione S-transferase P, sequence (P09211 whole entry): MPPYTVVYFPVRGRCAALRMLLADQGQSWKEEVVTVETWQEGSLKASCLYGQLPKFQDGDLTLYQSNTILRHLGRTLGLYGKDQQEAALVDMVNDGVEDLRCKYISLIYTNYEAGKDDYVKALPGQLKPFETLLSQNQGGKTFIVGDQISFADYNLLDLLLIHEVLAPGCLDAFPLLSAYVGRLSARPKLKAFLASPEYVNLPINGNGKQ

| IC50 [1] | IC50 [2] | Compound |
| --- | --- | --- |
| > 100 µM | > 100 µM | CC(=O)OCC1CC(O)[C@H](O)C(=O)C1=O (stereo partly specified) |
| > 100 µM | > 100 µM | CC(=O)OCC1C[C@H](O)[C@H](O)C(=O)C1=O (stereo partly specified) |
| > 100 µM |  | CO[C@]1(C)O[C@H]2[C@H](O)C(C=O)CC(=O)[C@@H]2O[C@@]1(C)OC (stereo partly specified) |
| > 100 µM | > 100 µM | CC(=O)OCC1C[C@@H](O)[C@H](O)C(=O)C1=O (stereo partly specified) |
| > 100 µM | > 100 µM | CO[C@H]1CC(COC(C)=O)C(=O)C(=O)[C@H]1O (stereo partly specified) |
| > 100 µM | > 100 µM | CO[C@@H]1CC(COC(C)=O)C(=O)C(=O)[C@H]1O (stereo partly specified) |
